Screens: PubChem BioAssay, several laboratories
UCH37 inh = human UCH37 deubiquitinating enzyme inhibition; AID 588478; purified proteasome/UCH37, Ub-AMC cleavage fluorescence; 0.33% of 330,000 active; Q9Y5K5; inhibition, % (no concentration beside the values);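 active = mean inhibition over replicate wells above about 20%, limit read from the data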;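 note: 0% = compound-free wells with enzyme and 100% = wells lacking proteasome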
Target sequence (Q9Y5K5 whole entry, looked up): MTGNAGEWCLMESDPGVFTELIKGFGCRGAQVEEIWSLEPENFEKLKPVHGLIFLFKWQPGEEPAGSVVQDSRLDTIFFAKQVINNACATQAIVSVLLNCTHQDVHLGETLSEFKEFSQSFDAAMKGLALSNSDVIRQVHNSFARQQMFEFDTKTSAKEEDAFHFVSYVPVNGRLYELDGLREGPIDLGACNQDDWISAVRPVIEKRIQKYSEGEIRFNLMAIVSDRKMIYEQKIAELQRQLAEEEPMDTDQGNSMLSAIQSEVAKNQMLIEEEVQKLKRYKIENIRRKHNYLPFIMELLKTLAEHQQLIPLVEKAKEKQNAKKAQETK
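Reagent: Ub-AMC substrate; assay system: Proteasome-associated human UCH37 deubiquitinase; controls: no-proteasome and no-compound wells; read-out: % inhibition of Ub-AMC cleavage fluorescence; timing: 30 min preincubation with enzyme, 25 min cleavage at room temperature; signal: AMC fluorescence from Ub-AMC cleavage, excitation 355 nm, emission 460 nm; buffer or medium: Tris-HCl pH 7.4 plus ovalbumin, ATP-MgCl2, DTT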
Rev-erbA mod = modulators of human Rev-erb alpha DNA binding | 0.79% of 370,000 active | Rev-erbα–FITC-DNA binding, fluorescence polarization, 90 min | P20393 | activity, % at 10 µM;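 active = activity above about 14%, limit read from the data; passing the limit was not always enough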;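 note: 0% = DMSO wells with 35 nM protein and 100% = DMSO wells with 750 nM protein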
MIN6 prolif = inducers of beta-cell replication in MIN6 cells; proliferation, % at 10 µM; AID 2380; MIN6 cells proliferation, ATPlite luminescence, 48 h; cells starved in 0.2% serum; 100% = growth in 10% serum; 0.29% of 330,000 active;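 active = compounds whose signal lies at least 3.5 SD above the mean of all wells on their plate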;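 note: 0% = DMSO-treated cells in low-serum medium and 100% = 10% serum control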
Rce1 inh = yeast Ras-converting enzyme inhibition | Q03530 | yeast membranes, quenched prenylated peptide cleavage fluorescence | calls only | 0.27% of 290,000 active | AID 2563;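 active = fall in fluorescence gain of 50% or more versus controls, with final raw signal at or below 3038400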;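 note: plate controls were neutral control wells for no effect and wells lacking membranes for full effect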
Target sequence (Q03530 whole entry, looked up): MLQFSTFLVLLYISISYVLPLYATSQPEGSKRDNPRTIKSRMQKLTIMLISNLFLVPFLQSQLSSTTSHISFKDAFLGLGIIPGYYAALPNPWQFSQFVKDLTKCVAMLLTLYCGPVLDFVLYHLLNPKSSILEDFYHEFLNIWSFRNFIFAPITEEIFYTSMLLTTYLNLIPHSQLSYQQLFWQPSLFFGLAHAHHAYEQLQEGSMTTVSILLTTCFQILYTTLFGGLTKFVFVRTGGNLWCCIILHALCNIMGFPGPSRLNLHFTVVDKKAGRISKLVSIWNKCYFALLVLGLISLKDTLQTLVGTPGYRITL
CR mimetic SO = lowers age-related superoxide in aged yeast cells. 0.18% of 330,000 active. AID 2690. S. cerevisiae aged cells, superoxide DHE fluorescence; hits give low values. superoxide response (% of plate mean), % at 10 µM;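 active = superoxide response under a set limit, about three screen SD below normal, cut at about 65% in these data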;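 note: yeast aged for seven days with compound at 30 °C before DHE staining; 100% = average MFI of all compound-treated wells on the plate with controls excluded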
PG9 Ab binder = small molecules binding HIV-1 gp120 antibody PG9; TR-FRET gp120-PG9 antibody binding; 0.43% of 360,000 active; inhibition, % at 6.7 µM; AID 624416; in the data active = inhibition above about 8.5%
Rev-erbA confirm = Rev-erb alpha (human) modulation, hit confirmation; shares compounds with Rev-erbA mod; Rev-erb alpha FITC-DNA binding, fluorescence polarization, 90 min; activation, % at 25 µM; 61% of 3,000 active; AID 1259319;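 active = activation at or above a set limit, or at least 3 SD above the negative control mean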;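 note: 0% = 35 nM protein with DMSO and 100% = 750 nM protein high control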
RORg DNA counter = affects RORgamma DNA binding in a Rev-erb alpha counter-screen | shares compounds with Rev-erbA mod | purified RORgamma protein-FITC-DNA binding, fluorescence polarization | IC50, µM | 8% of 910 active;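 active = Compounds whose fitted half-maximal concentration for disrupting protein-DNA binding is below 10 micromolar; the record names Rev-erb in its text, so the target is in doubt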
* marks the source's active call; other numbers are inactive results; i = inactive; · = no result given; ! = not confirmed by another sample. Most compounds without a hit are left out; they make up all but 1.9% or so of the library.

SMILES	UCH37 inh	Rev-erbA mod	MIN6 prolif	Rce1 inh	CR mimetic SO	PG9 Ab binder	Rev-erbA confirm	others
CC(=NNC(=O)CNC(=O)C1COc2ccccc2O1)c1ccco1 (stereo not given)	1	·	·	·	·	·	·
CCc1nc(OCc2ccccc2)c2sc3nc4c(cc3c2n1)COC(C)(C)C4	-1	7	-1	i	114	-4	·
CC1(Cc2ccccc2Cl)C(=O)Nc2ccc(OC(F)(F)F)cc21 (stereo not given)	·	36*	·	·	·	0	45*	RORg DNA counter=>40
CCN(CC)C(=O)CSc1nc2cc3c(cc2c(=O)n1Cc1ccc(OC)cc1)OCO3	1	31*	-5	i	105	0	38*	RORg DNA counter=i
COc1cccc(CN2CCC(Oc3ccc(C(=O)N4CCCCC4)cc3)CC2)c1O	0	8	4	i	95	-2	·
Clc1ccccc1-c1nn2c(-c3cc(-c4ccccc4)n[nH]3)nnc2s1	·	30*	·	·	·	·	44*	RORg DNA counter=>40
COc1ccc(C=NNC(=O)c2sccc2OCc2ccc(F)cc2)cc1OC	-5	·	·	·	·	·	·
C=CCOc1ccccc1C=NNC(=O)c1ccc(Cl)cc1Cl	0	·	·	·	·	·	·
O=C(O)CCn1c(=O)c2ccccc2c2ccccc2c1=O	-4	-3	-1	i	99	4	·
CC(=NNC(=O)C1CC1(C)c1ccccc1)c1ccco1 (stereo not given)	0	·	·	·	·	·	·
COc1ccc(NC(=O)CSc2cccc3cccnc23)c(OC)c1	2	1	0	i	105	-3	·
O=[N+]([O-])c1ccc(-n2nnnc2CN2CCOCC2)cc1	2	-4	-1	i	106	-1	·
COc1ccc2c(c1)c(=O)c(C(=O)c1ccc(C)cc1)cn2CC(=O)Nc1ccc(F)cc1	5	17	1	i	96	-2	·
CCC(C)Sc1ccc([C@@H]2[C@H]3C(=O)N(CC)C(=O)[C@H]3[C@]3(C(=O)OC)CCCCN23)cc1 (stereo not given in full)	-1	16*	-9	·	102	0	8
Cc1cccc(C=NNC(=O)c2c(-c3ccccc3)noc2C)c1O	0	·	·	·	·	·	·
Cc1nc(SCC(=O)NCc2ccccc2)c2oc3ccccc3c2n1	5	44*	2	i	85	4	189*	RORg DNA counter=>40
Cc1nc(NC(=O)c2ccc(OCC(C)C)cc2)sc1Cc1ccc2c(c1)OCO2	-5	-1	-6	i	79	-1	·
COc1ccc(-c2nc3c(c(=O)[nH]c(=O)n3Cc3ccccc3)n2C)cc1	-2	43*	-5	i	105	0	0
CC(Sc1nn(-c2ccc(F)cc2)c(=S)s1)C(=O)c1c(N)n(C)c(=O)n(C)c1=O (stereo not given)	·	22*	-4	i	105	2	24*
Clc1ccc(Sc2cnc3ccccc3n2)cc1	0	32*	2	i	106	6	30*
CC1(C)CC(=O)CC(=NNC(=O)C2CCN(S(=O)(=O)c3cccs3)CC2)C1	5	·	·	·	·	·	·
CCN(CC)C(=O)CSc1nnc2nnc3cc(OC)ccc3n12	7	21*	2	i	76	-1	10
Cc1cccc(NCC(=O)NN=Cc2cccn2C)c1	5	·	·	·	·	·	·
COc1ccc(-n2nc(C(=O)NCC(=O)NCc3ccc(F)cc3)c3ccccc3c2=O)c(OC)c1	-4	27*	·	·	·	0	2
CCCCCOc1ccc(NC(=O)CSc2cccc3cccnc23)cc1	-10	46*	-3	i	86	-2	39*	RORg DNA counter=1.4*
SMILES	UCH37 inh	Rev-erbA mod	MIN6 prolif	Rce1 inh	CR mimetic SO	PG9 Ab binder	Rev-erbA confirm	others
CC(=O)[C@@]1(O)Cc2c(O)c3c(c(O)c2[C@H](O[C@H]2C[C@H](N)[C@H](O)[C@H](C)O2)C1)C(=O)c1ccccc1C3=O	·	24*	·	·	·	-6	11*
CN1C(=O)/C(=C/C=C2\SCCN2C)N(C)C1=S	10	51*	-2	i	·	-37	22*
CCN(C(=O)CSc1nc(C)nc2sc(C)c(C)c12)c1ccc(F)cc1	-3	24*	3	·	96	2	9
CCOC(=O)c1c(NC(=S)Nc2ccc(OC)cc2)sc2c1CCC2	8	47*	0	i	106	-1	37*	RORg DNA counter=>40
COc1cc(/C=C(\NC(=O)c2ccccc2)C(=O)NCCO)c([N+](=O)[O-])cc1OC	2	-4	-3	i	99	-2	·
O=C(CSc1ncnc2c1oc1ccccc12)Nc1nccs1	2	32*	0	i	95	-4	25*
CCc1ccc2nc(N(CCN(C)C)C(=O)c3ccc4ccccc4c3)sc2c1	4	·	1	i	97	·	·
COc1ccc(N2C(=NC(=O)c3ccccc3)SC3CS(=O)(=O)CC32)cc1 (stereo not given)	5	4	1	i	101	-2	·
O=C(/C=C/c1ccccc1Cl)Nc1ccccc1	2	1	-5	i	99	-4	·
Clc1ccc(Nc2nc3ccccc3n3nnnc23)cc1	-249	33*	1	i	91	-3	18*
COc1ccccc1N=C1NC(=O)/C(=C/c2ccc(N(C)C)cc2)S1	-2	25*	-4	i	100	-4	13
O=C(c1ccc(Br)o1)N1N=C(c2ccc(Cl)cc2)CC1c1ccco1 (stereo not given)	-6	24*	-7	i	103	0	5
O=c1c2ccccc2[nH]c(=S)n1C1CCCCC1	0	4	-1	i	100	2	·
CCCCNC(=O)c1cc2n(n1)C(C(F)(F)F)CC(c1ccccc1)N2 (stereo not given)	-2	-5	-2	i	119	-1	·
O=C(CCN1CCN(C(c2ccccc2)c2ccccc2)CC1)NN=Cc1ccc(O)cc1	4	·	·	·	·	·	·
Cc1ccc(S(=O)(=O)c2nc(Nc3ccccc3C#N)sc2Cl)cc1	2	27*	-1	i	94	46*	36*	RORg DNA counter=>40
O=S(=O)(c1cccc2nsnc12)N1CCNCC1	0	25*	-3	i	94	-1	-5
O=C(NN1C(=O)/C(=C\c2ccc(O)c([N+](=O)[O-])c2)SC1=S)c1ccccc1Cl	·	28*	-4	i	118	-1	15
Cc1cc(=O)n2[nH]c(-c3ccccc3)cc2n1	-5	-5	0	i	94	0	·
O=S(=O)(c1ccc(Cl)nc1)N1CCC(Cc2ccccc2)CC1	3	0	-1	·	115	0	·
